From ChEMBL document CHEMBL1909628, “Discovery of 6-substituted indole-3-glyoxylamides as lead antiprion agents with enhanced cell line activity, improved microsomal stability and low toxicity” (Eur J Med Chem, 2011)

What was measured:
ScN2a = experiment: Cytotoxicity against mouse ScN2a cells up to 32 uM; format: cell-based
Procedure, shortened: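 ScN2a cells seeded separately in 96-well plates. Calcein cell viability assay run in parallel with the ELISA screen, up to 32 uM maximum.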

[1] = Cytotoxicity against mouse SMB.s15 cells at 20 uM after 5 days by MTT assay; format: cell-based; conditions: smb.s15, 120 h
Procedure, shortened: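 SMB.s15 cells at 12,000 cells/well, exposed to compound for 5 days at 37 °C (DMSO stock diluted via HBSS into medium). Viability measured by MTT assay per the reagent's standard protocol.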

[2] = (§1) Toxicity in zebrafish assessed as organism survival at 5 uM treated at 48 hrs post-fertilization measured after 3 days; format: organism-based, Danio rerio; conditions: in vivo
Procedure, shortened: (§2)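 AB wild-type zebrafish embryos dechorionated with pronase at 48 hpf, 3 per well in methylene blue-free E3 medium. Dosed at 5 uM from 10 mM DMSO stocks (1% v/v DMSO). Kept at 28 °C for 72 h without food; survival scored at day 5 versus vehicle controls. Two experiments, each in triplicate.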

[3] = Metabolic stability in mouse liver microsomes assessed as compound remaining after 30 mins by HPLC analysis; format: ADME, Microsome; conditions: read-out: Stability
Procedure, shortened: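 Mouse liver microsomes (0.5 mg/mL stock) in 0.2 M potassium phosphate pH 7.0 with DL-isocitrate, MgCl2 and isocitrate dehydrogenase. Preincubated 5 min at 37 °C, then started with NADPH. Sampled at t=0 and after 30 min at 37 °C, quenched in ice-cold acetonitrile with internal standard. Analysed by C18 HPLC, UV at 267 nm, in triplicate.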

[4] = Antiprion activity against PrPsc infected in mouse SMB.s15 cells assessed as complete clearance of PrPSc after 5 days by dot blot analysis; format: cell-based; conditions: SMB.s15, 120 h
Procedure, shortened: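 SMB.s15 cells (scrapie-infected, mesodermal origin) in Medium 199 with 10% newborn calf and 5% fetal calf serum, seeded at 12,000 cells/well, 24 h attachment. Compound added from DMSO stock via HBSS dilution, 5 days at 37 °C. Lysates dot-blotted, proteinase K digestion (1 h, 37 °C), guanidine thiocyanate, anti-PrP 6H4 mAb, ECL. Triplicate, PrPSc relative to DMSO-only control.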

[5] = Toxicity in zebrafish assessed as mortality rate at 5 uM measured after 72 hrs; format: organism-based, Danio rerio; conditions: in vivo, read-out: Activity; procedure, shortened: as §2
[6] = Antiprion activity against PrPsc infected in mouse ScN2a cells assessed as complete clearance of PrPSc after 5 days by ELISA; format: cell-based; conditions: 120 h
Procedure, shortened: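 ScN2a cells (N2a infected with RML prion strain) seeded at 4×10^5 cells/well in MEM with 10% FBS, GlutaMax, geneticin. Compound added 4 h after seeding, 0.5% final DMSO, 5 days at 37 °C. Lysates captured on D18 Fab-coated ELISA plates overnight at 4 °C, HRP-D13 detection, ABTS, absorbance at 405 nm. Dose-response curves from three independent experiments.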

Danio rerio = species on record: Danio rerio; experiment: as §1; format: organism-based; conditions: in vivo, 72 h, 5 µM; procedure, shortened: as §2

| SMILES | Activity (ScN2a) | Activity [1] | survival at 72 h, 5 µM [2] | remaining at 0.5 h [3] | EC50 [4] | mortality at 72 h, 5 µM [5] | EC50 [6] | Activity (Danio rerio) |
| --- | --- | --- | --- | --- | --- | --- | --- | --- |
| COc1ccc(NC(=O)C(=O)c2c[nH]c3ccccc23)cc1 | Non-toxic | Non-toxic | 100% | 67.9% | 11 nM | 20% | 91 nM |  |
| O=C(Nc1ccccc1)C(=O)c1c[nH]c2ccc(Cl)cc12 | Non-toxic | Non-toxic |  |  | 1630 nM |  |  | Toxic |
| Cc1ccc(NC(=O)C(=O)c2c[nH]c3cc(C(C)C)ccc23)cc1 | Non-toxic | Non-toxic |  | 82.6% | 610 nM | 20% |  |  |
| COc1ccc(NC(=O)C(=O)c2c[nH]c3cc([N+](=O)[O-])ccc23)cc1 | Non-toxic | Non-toxic |  | 90% | 10.5 nM |  |  | Toxic |
| Cc1ccc(NC(=O)C(=O)c2c[nH]c3cc([N+](=O)[O-])ccc23)cc1 | Non-toxic | Non-toxic | 100% | 84.8% | 35 nM | 20% |  |  |
| COc1ccc(NC(=O)C(=O)c2c[nH]c3cccc(C)c23)cc1 | Non-toxic | Non-toxic | 100% |  | 2360 nM |  |  |  |
| Cc1ccc(NC(=O)C(=O)c2c[nH]c3cccc(C)c23)cc1 | Non-toxic | Non-toxic | 100% |  | > 20000 nM | 20% |  |  |
| Cc1cccc2[nH]cc(C(=O)C(=O)Nc3ccc(N4CCOCC4)cc3)c12 | Non-toxic | Non-toxic |  |  | 680 nM | 20% |  | Toxic |
| COc1ccc(NC(=O)C(=O)c2c[nH]c3ccc(C)cc23)cc1 | Non-toxic | Non-toxic | 100% |  | 880 nM |  |  |  |
| Cc1ccc(NC(=O)C(=O)c2c[nH]c3ccc(C)cc23)cc1 | Non-toxic | Non-toxic |  |  | 900 nM | 20% |  | Toxic |
| Cc1ccc2[nH]cc(C(=O)C(=O)Nc3ccc(N4CCOCC4)cc3)c2c1 | Non-toxic | Non-toxic |  |  | 83 nM | 20% |  | Toxic |
| Cc1ccc2[nH]cc(C(=O)C(=O)Nc3ccccc3)c2c1 | Non-toxic | Non-toxic | 100% |  | 11500 nM |  |  |  |
| Cc1ccc(NC(=O)C(=O)c2c[nH]c3ccc(Cl)cc23)cc1 | Non-toxic | Non-toxic | 100% |  | 560 nM | 20% |  |  |
| O=C(Nc1ccc(N2CCOCC2)cc1)C(=O)c1c[nH]c2ccc(Cl)cc12 | Non-toxic | Non-toxic |  |  | 69 nM | 20% |  | Toxic |
| COc1ccc(NC(=O)C(=O)c2c[nH]c3cc(C)ccc23)cc1 | Non-toxic | Non-toxic | 100% | 89.1% | 12 nM |  |  |  |
| Cc1ccc(NC(=O)C(=O)c2c[nH]c3cc(C)ccc23)cc1 | Non-toxic | Non-toxic | 100% | 90.2% | 51 nM | 20% |  |  |
| Cc1ccc2c(C(=O)C(=O)Nc3ccccc3)c[nH]c2c1 | Non-toxic | Non-toxic | 100% |  | 44 nM |  |  |  |
| COc1ccc(NC(=O)C(=O)c2c[nH]c3cc(Cl)ccc23)cc1 | Non-toxic | Non-toxic |  | 87.3% | 9.9 nM |  |  | Toxic |
| Cc1ccc(NC(=O)C(=O)c2c[nH]c3cc(Cl)ccc23)cc1 | Non-toxic | Non-toxic | 100% | 85.6% | 100 nM | 20% |  |  |
| O=C(Nc1ccc(N2CCOCC2)cc1)C(=O)c1c[nH]c2cc(Cl)ccc12 | Non-toxic | Non-toxic |  |  | 7.3 nM | 20% |  |  |

| SMILES | Activity (ScN2a) | Activity [1] | survival at 72 h, 5 µM [2] | remaining at 0.5 h [3] | EC50 [4] | mortality at 72 h, 5 µM [5] | EC50 [6] | Activity (Danio rerio) |
| --- | --- | --- | --- | --- | --- | --- | --- | --- |
| O=C(Nc1ccccc1)C(=O)c1c[nH]c2cc(Cl)ccc12 | Non-toxic | Non-toxic | 100% |  | 74 nM |  |  |  |
| COc1ccc(NC(=O)C(=O)c2c[nH]c3c(C)cccc23)cc1 | Non-toxic | Non-toxic | 100% |  | 150 nM |  |  |  |
| Cc1ccc(NC(=O)C(=O)c2c[nH]c3c(C)cccc23)cc1 | Non-toxic | Non-toxic |  |  | 1400 nM | 20% |  | Toxic |
| Cc1cccc2c(C(=O)C(=O)Nc3ccc(N4CCOCC4)cc3)c[nH]c12 | Non-toxic | Non-toxic | 100% |  | 16 nM | 20% |  |  |
| COc1ccc(NC(=O)C(=O)c2c[nH]c3c(Cl)cccc23)cc1 | Non-toxic | Non-toxic |  |  | 24 nM |  | 247 nM | Toxic |
| Cc1ccc(NC(=O)C(=O)c2c[nH]c3c(Cl)cccc23)cc1 | Non-toxic | Non-toxic | 100% |  | 470 nM | 20% | 1260 nM |  |
| O=C(Nc1ccc(N2CCOCC2)cc1)C(=O)c1c[nH]c2c(Cl)cccc12 | Non-toxic | Non-toxic | 100% |  | 7.2 nM | 20% |  |  |
| O=C(Nc1ccc(-n2cccc2)cc1)C(=O)c1c[nH]c2cc(Cl)ccc12 | Non-toxic | Non-toxic |  |  | 17 nM |  |  | Toxic |
| O=C(Nc1ccc(-n2cccn2)cc1)C(=O)c1c[nH]c2cc(Cl)ccc12 | Non-toxic | Non-toxic | 100% | 96.7% | 6.1 nM |  | 175 nM |  |
| Cn1cc(C(=O)C(=O)Nc2ccc(-n3cccc3)cc2)c2ccc(Cl)cc21 | Non-toxic | Non-toxic | 100% |  | 270 nM |  |  |  |
| COc1ccc(NC(=O)C(=O)c2cn(C)c3cc(Cl)ccc23)cc1 | Non-toxic | Non-toxic |  |  | 1630 nM |  |  | Toxic |
| Cn1cc(C(=O)C(=O)Nc2ccc(-n3cccc3)cc2)c2ccccc21 | Non-toxic | Non-toxic | 100% |  | 170 nM |  |  |  |
| O=C(Nc1ccc(-n2cccc2)cc1)C(=O)c1c[nH]c2cc(F)ccc12 | Non-toxic | Non-toxic | 100% |  | 7.7 nM |  |  |  |
| O=C(Nc1ccc(-n2cccn2)cc1)C(=O)c1c[nH]c2cc(F)ccc12 | Non-toxic | Non-toxic |  |  | 1.2 nM |  |  | Toxic |
| COc1ccc(NC(=O)C(=O)c2c[nH]c3cc(F)ccc23)cc1 | Non-toxic | Non-toxic | 100% | 74.6% | 13 nM |  |  |  |
| COc1ccc(NC(=O)C(=O)c2c[nH]c3cc(C(C)C)ccc23)cc1 | Non-toxic | Non-toxic | 100% | 86.2% | 330 nM |  |  |  |
| COc1ccc(NC(=O)C(=O)c2c[nH]c3ccc(Cl)cc23)cc1 | Non-toxic | Non-toxic |  |  | 470 nM |  |  | Toxic |
| COc1ccc(NC(=O)C(=O)c2cn(C)c3ccccc23)cc1 | Non-toxic | Non-toxic |  |  | 68 nM |  |  | Toxic |
| O=C(Nc1ccc(N2CCOCC2)cc1)C(=O)c1c[nH]c2ccccc12 | Non-toxic | Non-toxic |  |  | 9 nM | 20% | 65 nM | Toxic |
